According to paper PMC6424611 (Journal of molecular biology, 2019):
Where no end group is shown, it is not given here. [ ]: non-standard residue; d: D form. The star is where a group is joined. Biotin = O=C1N[C@H]2[C@H](CS[C@H]2CCCCC(=O)*)N1; TTDS = NCCCOCCOCCOCCCNC(=O)CCC(=O)*; pS = N[C@@H](COP(=O)(O)O)C(=O)O

Assays:
ARHGEF11 PDZ = experiment: holdup assay; type: binding, human; conditions: ~4 μM PDZ
Summary of the method: (§1)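 Automated holdup against N-terminally biotinylated (TTDS linker) RSK1 725–735 peptides, unphosphorylated and phosphorylated, in triplicate. PDZome v2 clones were codon-optimized and expressed in E. coli, with soluble lysate adjusted to ~4 μM. BI is the PDZ fraction depleted from the fluid phase.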

GOPC PDZ = GOPC PDZ (Homo sapiens, UniProt Q9HD26); experiment: holdup assay; type: binding; conditions: fraction of PDZ depleted; ~4 μM PDZ; biotinylated RSK1_725–735; triplicates
GRID2IP-2 PDZ = GRID2IP-2 PDZ (Homo sapiens, UniProt A4D2P6); experiment: holdup assay; type: binding; conditions: fraction of PDZ depleted; ~4 μM PDZ; biotinylated RSK1_725–735; triplicates
Summary of the method: (§2)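 Automated holdup in triplicate measured biotinylated (N-terminal TTDS linker) RSK1 725–735 peptides, unphosphorylated or phosphorylated, against E. coli-expressed PDZome v2 domains. Soluble lysate was adjusted to ~4 μM, giving 255 domains for the unphosphorylated and 252 for the phosphorylated peptide. Binding intensity (BI) is the fraction of PDZ depleted from the fluid phase. BI 0.2 was the high-confidence threshold.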

DFNB31-3 PDZ = experiment: holdup assay; type: binding, human; conditions: ~4 μM PDZ
Summary of the method: as §1

GRASP PDZ = experiment: holdup assay; type: binding, human; conditions: ~4 μM PDZ
Summary of the method: as §1

NHERF2-2 PDZ = experiment: holdup assay; type: binding, human; conditions: ~4 μM PDZ
Summary of the method: as §1

LIMK2 PDZ = experiment: holdup assay; type: binding, human; conditions: ~4 μM PDZ
Summary of the method: as §1

SNTB1 PDZ = target: T1, SNTB1 PDZ (Homo sapiens, UniProt Q13884); experiment: holdup assay; type: binding; conditions: ~4 μM PDZ
T1 sequence (Q13884 112-195 limits assumed): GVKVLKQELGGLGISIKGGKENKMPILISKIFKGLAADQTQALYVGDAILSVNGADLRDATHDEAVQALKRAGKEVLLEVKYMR
Summary of the method: as §1

SNTG2 PDZ = target: T2, SNTG2 PDZ (Homo sapiens, UniProt Q9NY99); experiment: holdup assay; type: binding; conditions: fraction of PDZ depleted; ~4 μM PDZ; biotinylated RSK1_725–735; triplicates
T2 sequence (Q9NY99 73-156 limits assumed): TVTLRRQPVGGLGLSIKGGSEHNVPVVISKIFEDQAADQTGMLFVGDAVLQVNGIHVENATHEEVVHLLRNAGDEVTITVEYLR
Summary of the method: as §1

PTPN3 PDZ = experiment: holdup assay; type: binding, human; conditions: ~4 μM PDZ
Summary of the method: as §1

DLG4-2 PDZ = experiment: holdup assay; type: binding, human; conditions: fraction of PDZ depleted; ~4 μM PDZ; biotinylated RSK1_725–735; triplicates
MAGI2-2 PDZ = MAGI2-2 PDZ (Homo sapiens, UniProt Q86UL8); experiment: holdup assay; type: binding; conditions: ~4 μM PDZ
Summary of the method: as §1

LAP2 PDZ = experiment: holdup assay; type: binding, human; conditions: fraction of PDZ depleted; ~4 μM PDZ; biotinylated RSK1_725–735; triplicates
Summary of the method: as §1

MAGI1-2 PDZ = MAGI1-2 PDZ (Homo sapiens, UniProt Q96QZ7); experiment: holdup assay; type: binding
Summary of the method: as §1

PDZD7-3 PDZ = target: T3, PDZD7-3 PDZ (Homo sapiens, UniProt Q9H5P4); experiment: holdup assay; type: binding; conditions: ~4 μM PDZ
T3 sequence (Q9H5P4 862-934 limits assumed): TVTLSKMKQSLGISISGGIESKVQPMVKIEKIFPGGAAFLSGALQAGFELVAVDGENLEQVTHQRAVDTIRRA
Summary of the method: as §1

PPP1R9A PDZ = experiment: holdup assay; type: binding, human; conditions: ~4 μM PDZ
Summary of the method: as §1

MAGI3-2 PDZ = experiment: holdup assay; type: binding, human; conditions: fraction of PDZ depleted; ~4 μM PDZ; biotinylated RSK1_725–735; triplicates
Summary of the method: as §2

SHROOM2 PDZ = experiment: holdup assay; type: binding, human; conditions: ~4 μM PDZ
Summary of the method: as §1

SCRIB-3 PDZ = experiment: holdup assay, updated analysis; type: binding, human; conditions: weak partner; automated computational protocol
Summary of the method: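 The same triplicate holdup datasets (biotinylated RSK1 725–735, unphosphorylated and phosphorylated, vs ~4 μM PDZome lysates) were re-analysed with an updated automated computational protocol. This gave alternative BI values, reported as supplemental values alongside the conventional analysis.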

PARD3B-1 PDZ = target: T4, PARD3B-1 PDZ (Homo sapiens, UniProt Q8TEW8); experiment: holdup assay; type: binding; conditions: fraction of PDZ depleted; ~4 μM PDZ; biotinylated RSK1_725–735; triplicates
T4 sequence (Q8TEW8 201-289 limits assumed): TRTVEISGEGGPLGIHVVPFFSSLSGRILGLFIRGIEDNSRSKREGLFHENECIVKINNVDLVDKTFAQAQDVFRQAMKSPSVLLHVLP
Summary of the method: as §2

GRID2IP-1 PDZ = experiment: holdup assay; type: binding, human; conditions: ~4 μM PDZ
Summary of the method: as §1

MAST2 PDZ = target: T5, MAST2 PDZ (Homo sapiens, UniProt Q6P0Q8); experiment: holdup assay; type: binding; conditions: ~4 μM PDZ
T5 sequence (Q6P0Q8 1104-1192 limits assumed): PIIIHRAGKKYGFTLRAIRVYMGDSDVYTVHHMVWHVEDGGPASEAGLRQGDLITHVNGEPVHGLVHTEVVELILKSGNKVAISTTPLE
Summary of the method: as §1

[1] = test system: human PDZ domains (PDZome); experiment: holdup assay, PDZome-binding profile
Summary of the method: as §2

NHERF3-1 PDZ = target: T6, NHERF3-1 PDZ (Homo sapiens, UniProt Q5T2W1); experiment: holdup assay; type: binding; conditions: ~4 μM PDZ
T6 sequence (Q5T2W1 9-90 limits assumed): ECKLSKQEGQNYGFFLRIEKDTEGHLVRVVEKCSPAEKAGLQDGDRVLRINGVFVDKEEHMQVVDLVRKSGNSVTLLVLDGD
Summary of the method: as §1

GORASP1 PDZ = experiment: holdup assay; type: binding, human; conditions: ~4 μM PDZ
Summary of the method: as §1

HTRA1 PDZ = HTRA1 PDZ (Homo sapiens, UniProt Q92743); experiment: holdup assay; type: binding; conditions: ~4 μM PDZ
Summary of the method: as §1

PDZRN4-1 PDZ = target: T7, PDZRN4-1 PDZ (Homo sapiens, UniProt Q6ZMN7); experiment: holdup assay; type: binding; conditions: fraction of PDZ depleted; ~4 μM PDZ; biotinylated RSK1_725–735; triplicates
T7 sequence (Q6ZMN7 224-314 limits assumed): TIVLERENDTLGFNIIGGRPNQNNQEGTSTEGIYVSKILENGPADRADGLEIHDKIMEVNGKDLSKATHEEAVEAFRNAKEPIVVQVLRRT
Summary of the method: as §2

[2] = fraction of PDZ depleted, biotinylated RSK1_725–735, triplicates
[3] = read-out: KD, estimated, from BI, estimated 17 μM peptide
[4] = BI threshold 0.2, compared to the unphosphorylated peptide

MAGI1-2 PDZ, sequence (Q96QZ7 472-554 limits assumed): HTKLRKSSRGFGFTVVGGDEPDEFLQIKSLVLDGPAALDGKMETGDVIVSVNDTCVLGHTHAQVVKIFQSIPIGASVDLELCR
MAGI2-2 PDZ, sequence (Q86UL8 426-510 limits assumed): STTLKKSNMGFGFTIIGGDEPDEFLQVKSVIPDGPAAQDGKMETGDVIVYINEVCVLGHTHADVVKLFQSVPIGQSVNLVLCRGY
HTRA1 PDZ, sequence (Q92743 365-467 limits assumed): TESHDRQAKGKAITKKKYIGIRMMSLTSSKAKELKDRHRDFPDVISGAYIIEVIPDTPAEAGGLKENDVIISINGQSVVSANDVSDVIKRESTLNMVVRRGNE
GRID2IP-2 PDZ, sequence (A4D2P6 279-356 limits assumed): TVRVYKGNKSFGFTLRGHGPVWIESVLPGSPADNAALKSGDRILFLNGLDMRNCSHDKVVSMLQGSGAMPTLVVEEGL

**Q.** With “phosphorylated RSK1 peptide: RSK1 C-terminal PBM peptide phosphorylated at position −3; same constructs as the unphosphorylated ({Biotin-TTDS}-RRVRKLP[pS]TTL)” as the substance, how does the “binding intensity (BI)” value (ARHGEF11 PDZ; [2]) read?
**A.** Its value is 0.01 ± 0.02.

**Q.** And the Kd (ARHGEF11 PDZ; [3])?
**A.** Its Kd is greater than 100 µM.

**Q.** And the “binding intensity (BI)” value (GOPC PDZ)?
**A.** The value was 0.25 ± 0.10.

**Q.** What about the “binding intensity (BI)” value (GRID2IP-2 PDZ) of the same substance?
**A.** The value was 0.00 ± 0.01.

**Q.** And the “binding intensity (BI)” value (DFNB31-3 PDZ; [2])?
**A.** Its value is −0.01 ± 0.02.

**Q.** What about the Kd (DFNB31-3 PDZ; [3]) of the same substance?
**A.** The Kd was greater than 100 µM.

**Q.** What about the “binding intensity (BI)” value (GRASP PDZ; [2]) of the same substance?
**A.** Its value is 0.04 ± 0.01.

**Q.** And the Kd (GRASP PDZ; [3])?
**A.** The Kd was greater than 100 µM.

**Q.** What about the “binding intensity (BI)” value (NHERF2-2 PDZ; [2]) of the same substance?
**A.** Its value is 0.07 ± 0.05.

**Q.** And the Kd (NHERF2-2 PDZ; [3])?
**A.** The Kd was greater than 100 µM.

**Q.** And the “binding intensity (BI)” value (LIMK2 PDZ; [2])?
**A.** The value was 0.22 ± 0.07.

**Q.** What about the Kd (LIMK2 PDZ; [3]) of the same substance?
**A.** Its Kd is 57.2 µM.

**Q.** What about the “binding intensity (BI)” value (SNTB1 PDZ; [2]) of the same substance?
**A.** Its value is 0.45 ± 0.08.

**Q.** What about the Kd (SNTB1 PDZ; [3]) of the same substance?
**A.** The Kd was 18.6 µM.

**Q.** And the “binding intensity (BI)” value (SNTG2 PDZ)?
**A.** The value was 0.52 ± 0.05.

**Q.** What about the “binding intensity (BI)” value (PTPN3 PDZ; [2]) of the same substance?
**A.** Its value is 0.21 ± 0.02.

**Q.** And the Kd (PTPN3 PDZ; [3])?
**A.** Its Kd is 60.8 µM.

**Q.** What about the “binding intensity (BI)” value (DLG4-2 PDZ) of the same substance?
**A.** Its value is 0.25 ± 0.02.

**Q.** What about the “binding intensity (BI)” value (MAGI2-2 PDZ; [2]) of the same substance?
**A.** The value was 0.23 ± 0.03.

**Q.** What about the Kd (MAGI2-2 PDZ; [3]) of the same substance?
**A.** Its Kd is 53.8 µM.

**Q.** What about the “binding intensity (BI)” value (LAP2 PDZ) of the same substance?
**A.** Its value is 0.28 ± 0.01.

**Q.** What about the “binding intensity (BI)” value (MAGI1-2 PDZ; fraction of PDZ depleted, ~4 μM PDZ, biotinylated RSK1_725–735, triplicates) of the same substance?
**A.** The value was 0.15 ± 0.02.

**Q.** What about the “down regulation of interaction by phosphorylation” value (MAGI1-2 PDZ; holdup, phosphorylated vs unphosphorylated) of the same substance?
**A.** Its value is “a factor of five”.

**Q.** What about the Kd (MAGI1-2 PDZ; read-out: KD, estimated, from BI, estimated 17 μM peptide, ~4 μM PDZ) of the same substance?
**A.** Its Kd is 92.9 µM.

**Q.** And the “binding intensity (BI)” value (PDZD7-3 PDZ; [2])?
**A.** The value was 0.15 ± 0.03.

**Q.** What about the Kd (PDZD7-3 PDZ; [3]) of the same substance?
**A.** Its Kd is 92.9 µM.

**Q.** What about the “binding intensity (BI)” value (PPP1R9A PDZ; [2]) of the same substance?
**A.** The value was 0.33 ± 0.02.

**Q.** And the Kd (PPP1R9A PDZ; [3])?
**A.** Its Kd is 31.8 µM.

**Q.** And the “binding intensity (BI)” value (MAGI3-2 PDZ)?
**A.** Its value is 0.28 ± 0.06.

**Q.** What about the “binding intensity (BI)” value (SHROOM2 PDZ; [2]) of the same substance?
**A.** Its value is 0.21 ± 0.01.

**Q.** And the Kd (SHROOM2 PDZ; [3])?
**A.** Its Kd is 60.8 µM.

**Q.** What about the “interaction partner by updated analysis” value (SCRIB-3 PDZ) of the same substance?
**A.** The value was “new partners”.

**Q.** What about the “binding intensity (BI)” value (PARD3B-1 PDZ) of the same substance?
**A.** The value was 0.31 ± 0.02.

**Q.** And the “binding intensity (BI)” value (GRID2IP-1 PDZ; [2])?
**A.** Its value is 0.24 ± 0.01.

**Q.** What about the Kd (GRID2IP-1 PDZ; [3]) of the same substance?
**A.** Its Kd is 50.8 µM.

**Q.** What about the “binding intensity (BI)” value (MAST2 PDZ; [2]) of the same substance?
**A.** Its value is 0.23 ± 0.03.

**Q.** What about the Kd (MAST2 PDZ; [3]) of the same substance?
**A.** The Kd was 53.8 µM.

**Q.** And the “number of detectable binders lost” value [1, 4]?
**A.** Its value is 12.

**Q.** And the “number of new binders gained” value [1, 4]?
**A.** Its value is 10.

**Q.** What about the “average BI” value ([1]; PDZome profile) of the same substance?
**A.** The value was 0.33.

**Q.** And the “maximal BI” value ([1]; PDZome profile)?
**A.** Its value is 0.54.

**Q.** What about the “binding intensity (BI)” value (NHERF3-1 PDZ; [2]) of the same substance?
**A.** Its value is 0.03 ± 0.01.

**Q.** And the Kd (NHERF3-1 PDZ; [3])?
**A.** The Kd was greater than 100 µM.

**Q.** And the “binding intensity (BI)” value (GORASP1 PDZ; [2])?
**A.** Its value is 0.23 ± 0.03.

**Q.** What about the Kd (GORASP1 PDZ; [3]) of the same substance?
**A.** Its Kd is 53.8 µM.

**Q.** What about the “binding intensity (BI)” value (HTRA1 PDZ; [2]) of the same substance?
**A.** The value was 0.36 ± 0.01.

**Q.** And the Kd (HTRA1 PDZ; [3])?
**A.** The Kd was 27.7 µM.

**Q.** What about the “binding intensity (BI)” value (PDZRN4-1 PDZ) of the same substance?
**A.** The value was 0.54 ± 0.03.
